Reference: ChEMBL document CHEMBL1795271, “7-Alkyl-N(2)-substituted-3-deazaguanines. Synthesis, DNA polymerase III inhibition and antibacterial activity” (Bioorg Med Chem Lett, 2011)
Converted amounts (≈) assume the structure as drawn.

How the values were obtained:
[1] = tested on: Staphylococcus aureus; assay: Antibacterial activity against methicillin-resistant Staphylococcus aureus ATCC 1094 after 16 to 24 hrs by twofold serial dilution method; type: functional
[2] = tested on: Staphylococcus aureus; assay: Antibacterial activity against Staphylococcus aureus ATCC 25923 after 16 to 24 hrs by twofold serial dilution method; type: functional
[3] = tested on: Staphylococcus aureus; assay: Antibacterial activity against Staphylococcus aureus Smith infected Swiss-webster mouse assessed as mouse survival at 100 mg/kg, ip administered 15 mins post-infection for 24 hrs relative to control; type: functional; conditions: route intraperitoneal
Outline: (§1)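 Male pathogen-free Swiss–Webster mice, 20–24 g, with free access to food and water. S. aureus Smith grown to log phase at 37 °C in LB, with CFU estimated from OD600. Cells washed in cold broth and injected IP in 0.5 mL broth. Groups of 5 or 10 mice dosed IP 15 min post-infection with vehicle (10% DMSO/peanut oil) or compound in vehicle. Daptomycin 30 mg/Kg in saline served as control.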

[4] = tested on: Escherichia coli; assay: Antibacterial activity against Escherichia coli J-53 after 16 to 24 hrs by twofold serial dilution method; type: functional
[5] = tested on: Staphylococcus aureus; assay: Antibacterial activity against Staphylococcus aureus ATCC 13709 (Smith) after 16 to 24 hrs by twofold serial dilution method; type: functional
[6] = tested on: Enterococcus faecium; assay: Antibacterial activity against Enterococcus faecium ATCC 19434 after 16 to 24 hrs by twofold serial dilution method; type: functional
[7] = Inhibition of Bacillus subtilis DNA polymerase 3E assessed as incorporation of [3H]TMP into activated calf thymus DNA incubated with dATP, dCTP and [3H]TTP in absence of dGTP
Outline: (§2)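 Enzymes: recombinant B. subtilis pol IIIE and E. coli three-subunit pol III core. Each was assayed with activated calf thymus DNA, dATP, dCTP and [3H]TTP, without the competitor dGTP. [3H]TMP incorporation was measured and Ki derived. Values are averages of at least two independent experiments.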

[8] = tested on: Bacillus subtilis; assay: Antibacterial activity against Bacillus subtilis BD54 after 16 to 24 hrs by twofold serial dilution method; type: functional
[9] = Inhibition of Bacillus subtilis DNA polymerase 3C assessed as incorporation of [3H]TMP into activated calf thymus DNA incubated with dATP, dCTP and [3H]TTP in absence of dGTP
Outline: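 Recombinant B. subtilis pol IIIC assayed on activated calf thymus DNA with dATP, dCTP and [³H]TTP, without competitor dGTP. Read-out was [³H]TMP incorporation. Ki values are averages of at least two independent experiments.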

[10] = tested on: Enterococcus faecalis; assay: Antibacterial activity against vancomycin-resistant Enterococcus faecalis after 16 to 24 hrs by twofold serial dilution method
[11] = Inhibition of Escherichia coli DNA polymerase 3E assessed as incorporation of [3H]TMP into activated calf thymus DNA incubated with dATP, dCTP and [3H]TTP in absence of dGTP; outline: as §2
[12] = tested on: Staphylococcus aureus; assay: Antibacterial activity against Staphylococcus aureus Smith infected Swiss-webster mouse assessed as mouse survival at 10 mg/kg, ip administered 15 mins post-infection for 24 hrs relative to control; type: functional; conditions: route intraperitoneal; outline: as §1
[13] = tested on: Staphylococcus aureus; assay: Antibacterial activity against Staphylococcus aureus Smith infected Swiss-webster mouse assessed as mouse survival at 30 mg/kg, ip administered 15 mins post-infection for 24 hrs relative to control; type: functional; conditions: route intraperitoneal; outline: as §1
[14] = tested on: Enterococcus faecalis; assay: Antibacterial activity against Enterococcus faecalis ATCC 29212 after 16 to 24 hrs by twofold serial dilution method; type: functional
[15] = tested on: Staphylococcus aureus; assay: Antibacterial activity against Staphylococcus aureus Smith infected Swiss-webster mouse assessed as mouse survival at 60 mg/kg, ip administered 15 mins post-infection for 24 hrs relative to control; type: functional; conditions: route intraperitoneal; outline: as §1

Which results are given for `COCCCCCn1cnc2cc(NCc3ccc(Cl)c(Cl)c3)[nH]c(=O)c21`?
MIC [1]: 2.5 µg/mL (≈ 6.11 µM); MIC [2]: 2.5 µg/mL (≈ 6.11 µM); survival at 100 mg/kg [3]: 40%; MIC [4]: > 80 µg/mL; MIC [5]: 1.25 µg/mL (≈ 3.05 µM); MIC [6]: 1.25 µg/mL (≈ 3.05 µM); Ki [7]: 420 nM; MIC [8]: 1.25 µg/mL (≈ 3.05 µM); Ki [9]: 160 nM; MIC [10]: 5 µg/mL (≈ 12.2 µM); Ki [11]: 81000 nM

Which survival at 10 mg/kg [12] does the source give for `CCCCCCCCCC(=O)N[C@@H](Cc1c[nH]c2ccccc12)C(=O)N[C@H](CC(N)=O)C(=O)N[C@@H](CC(=O)O)C(=O)N[C@@H]1C(=O)NCC(=O)N[C@@H](CCCN)C(=O)N[C@@H](CC(=O)O)C(=O)N[C@H](C)C(=O)N[C@@H](CC(=O)O)C(=O)NCC(=O)N[C@H](CO)C(=O)N[C@@H]([C@H](C)CC(=O)O)C(=O)N[C@@H](CC(=O)c2ccccc2N)C(=O)O[C@@H]1C` here?
The survival at 10 mg/kg was 10%.

For `CC(=O)OCCCCCn1cnc2nc(NCc3ccc(Cl)c(Cl)c3)nc(O)c21`, which MIC [1] is on record?
Its MIC is 1.25 µg/mL (≈ 2.85 µM).

What about the MIC [2] of the same compound?
The MIC was 2.5 µg/mL (≈ 5.7 µM).

What about the survival at 10 mg/kg [12] of the same compound?
Its survival at 10 mg/kg is 30%.

And the survival at 30 mg/kg [13]?
Its survival at 30 mg/kg is 50%.

And the MIC [4]?
Its MIC is greater than 80 µg/mL.

What about the MIC [5] of the same compound?
The MIC was 1.25 µg/mL (≈ 2.85 µM).

And the MIC [6]?
Its MIC is 1.25 µg/mL (≈ 2.85 µM).

What about the MIC [14] of the same compound?
The MIC was 1.25 µg/mL (≈ 2.85 µM).

What about the MIC [8] of the same compound?
The MIC was 1.25 µg/mL (≈ 2.85 µM).

And the MIC [10]?
The MIC was 5 µg/mL (≈ 11.4 µM).

What about the survival at 60 mg/kg [15] of the same compound?
The survival at 60 mg/kg was 80%.
